The subject of one assay is OVCAR-3. As to the kind of experiment: Antiproliferative activity against human OVCAR-3 cell line. In kind it is functional.
The next assay concerns SN12C. Nature of the assay: Antiproliferative activity against human SN12C cell line. Type of assay: functional.
The subject of a further assay is DU-145. As to the kind of experiment: Antiproliferative activity against human DU145 cell line. Type of assay: functional.
Another assay concerns MDA-MB-435. Nature of the assay: Antiproliferative activity against human MDA-MB-435 cell line. In kind it is functional.
Assay [1] has as its target T1, DNA topoisomerase 1 (Homo sapiens) (UniProt P11387).
T1 sequence (whole entry): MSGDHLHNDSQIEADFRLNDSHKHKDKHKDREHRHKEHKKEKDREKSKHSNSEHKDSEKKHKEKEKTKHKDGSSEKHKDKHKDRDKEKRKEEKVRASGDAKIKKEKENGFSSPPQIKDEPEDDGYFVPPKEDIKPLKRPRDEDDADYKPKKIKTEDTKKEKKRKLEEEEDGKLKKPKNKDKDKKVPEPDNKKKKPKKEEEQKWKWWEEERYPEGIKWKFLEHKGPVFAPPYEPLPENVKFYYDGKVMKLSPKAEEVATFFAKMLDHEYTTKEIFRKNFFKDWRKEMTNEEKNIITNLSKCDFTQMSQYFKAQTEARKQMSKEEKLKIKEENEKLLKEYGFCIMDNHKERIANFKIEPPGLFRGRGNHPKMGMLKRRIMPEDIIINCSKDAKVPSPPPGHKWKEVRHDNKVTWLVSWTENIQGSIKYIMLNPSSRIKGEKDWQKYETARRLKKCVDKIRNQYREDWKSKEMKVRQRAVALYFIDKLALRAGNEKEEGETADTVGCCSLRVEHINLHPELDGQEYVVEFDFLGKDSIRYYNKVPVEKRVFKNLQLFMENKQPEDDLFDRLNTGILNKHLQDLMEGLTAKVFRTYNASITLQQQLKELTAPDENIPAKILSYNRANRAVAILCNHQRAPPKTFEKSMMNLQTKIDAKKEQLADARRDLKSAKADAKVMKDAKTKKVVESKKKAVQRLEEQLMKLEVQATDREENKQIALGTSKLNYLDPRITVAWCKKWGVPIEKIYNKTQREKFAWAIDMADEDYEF
Nature of the assay: Inhibition of human recombinant Top1-mediated DNA cleavage upto 10 uM. In a few lines: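 Baculovirus-purified human recombinant Top1. Substrate: 161 bp PvuII/HindIII fragment of pBluescript SK(-), 3′-end labeled with [α-32P]-dGTP by Klenow fill-in, about 50 000 dpm per reaction. Compounds up to 10 µM, 22 °C for 30 min; stopped with 0.5% SDS (final). Denaturing 16% polyacrylamide/7 M urea gels, phosphorimaging. Cleavage scored semiquantitatively (+ to ++++) against a reference indenoisoquinoline and 1 µM camptothecin.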

For assay [2], the system named is Panel (12 tumour cell lines). As to the kind of experiment: Net cell kill in ip dosed mouse implanted with 12 human tumor cell lines. Type of assay: functional, organism-based.
The subject of the next assay is HOP-62. As to the kind of experiment: Antiproliferative activity against human HOP62 cell line. Type of assay: functional.
Another assay has as its system HCT-116. As to the kind of experiment: Antiproliferative activity against human HCT116 cell line. Type of assay: functional.
The next assay has as its system SF-539. As to the kind of experiment: Antiproliferative activity against human SF539 cell line. In kind it is functional.
For a further assay, the system named is UACC-62. As to the kind of experiment: Antiproliferative activity against human UACC62 cell line. In kind it is functional.

Consider 2 compounds from ChEMBL document CHEMBL1145341, “Synthesis and biological evaluation of bisindenoisoquinolines as topoisomerase I inhibitors” (2006).

What is called GI50 is the concentration giving 50% growth inhibition. Low readings indicate greater sensitivity of the cells, high ones lower sensitivity of the cells.

Active and inactive are the calls of the source. No cut-off for these calls is given here.

For the compound `O=C1c2ccccc2-c2c1c1ccccc1c(=O)n2CCNCCNCCNCCn1c2c(c3ccccc3c1=O)C(=O)c1ccccc1-2`, the GI50 in the assay with OVCAR-3 was determined as 1150 nM; in the assay with SN12C, 17 nM; in the assay on DU-145 it was 331 nM; with MDA-MB-435 it was 1000 nM; in the assay on HOP-62, 48 nM; in the assay on HCT-116, 112 nM. The values for the 50% growth inhibitory concentration (GI50) with SF-539 and in the assay on UACC-62 were 275 nM and 269 nM, respectively. In assay [1], the result was Active. Further, the result in assay [2] was inactive.
Take `O=C1c2ccccc2-c2c1c1ccccc1c(=O)n2CCCNCCCCNCCCn1c2c(c3ccccc3c1=O)C(=O)c1ccccc1-2`: the concentration for 50% growth inhibition (GI50) in the assay with OVCAR-3 was 135 nM; in the assay on SN12C, below 5 nM; with DU-145, 234 nM; with MDA-MB-435, 676 nM; in the assay with HOP-62 it was 525 nM; in the assay with HCT-116, below 5 nM. Also, the GI50 with SF-539 turned out to be 251 nM; in the assay with UACC-62, 562 nM. Besides, the outcome in assay [1] was Active. In addition, the outcome in assay [2] was inactive.
